Results as given in ChEMBL document CHEMBL1122695, “C1-Methylated 5-hydroxy-2-(dipropylamino)tetralins: central dopamine-receptor stimulating activity” (1984).
Active and inactive are the calls of the source. The rule behind the calls is not given here.

Columns and labels:
Rattus norvegicus [1] = organism: Rattus norvegicus; experiment: Half maximal decrease of dopa accumulation in limbic portion of reserpinized rats; I =Inactive; format: functional, organism-based; conditions: Limbic system
How it was run: (§1)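 Reserpinized rats; Dopa accumulation measured after the decarboxylase inhibitor NSD 1015 (100 mg/kg), Dopa determined spectrophotometrically. Compounds in saline, given subcutaneously at four to six dose levels. A dose-response curve was built per compound and brain area (limbic, striatal). ED50 is the dose giving half-maximal decrease of Dopa, estimated graphically. SEM was below 15% of the mean at each point.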

Rattus norvegicus [2] = organism: Rattus norvegicus; experiment: Reduction in accumulated dopa is indicated with Motor activity value; format: functional
How it was run: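 Rats given reserpine (10 mg/kg ip) 6 h and α-methyl-p-tyrosine methyl ester (250 mg/kg ip) 1 h before testing. Compounds were then given sc in the neck, n = 4, at 1 or 10 mg/kg in saline; controls received saline. Photocell motility meters, one rat per cage, recorded activity for 60 min immediately after dosing, with gross behavior observed.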

Rattus norvegicus [3] = organism: Rattus norvegicus; experiment: Half maximal decrease of dopa accumulation in striatal brain portion of reserpinized rats; I =Inactive; format: functional, organism-based; how it was run: as §1
Rattus norvegicus [4] = organism: Rattus norvegicus; experiment: Half maximal decrease of dopa accumulation in limbic portion of reserpinized rats; format: functional; conditions: Limbic system; how it was run: as §1
Rattus norvegicus [5] = organism: Rattus norvegicus; experiment: Half maximal decrease of dopa accumulation in striatal brain portion of reserpinized rats; format: functional; how it was run: as §1

Row | Structure (SMILES) | ED50 (Rattus norvegicus [1]) | Motor activity (Rattus norvegicus [2]) | ED50 (Rattus norvegicus [3]) | ED50 (Rattus norvegicus [4]) [µmol/kg] | ED50 (Rattus norvegicus [5]) [µmol/kg]
1 | CCCN(CCC)[C@H]1CCc2c(O)cccc2C1(C)C | inactive | inactive | inactive | – | –
2 | Br.CCCN(CCC)[C@H]1CCc2c(O)cccc2[C@@H]1C | – | 406 Counts hr-1 | – | 0.66 | 0.725
3 | Br.CCCN(CCC)[C@H]1CCc2c(O)cccc2[C@H]1C | – | 52 Counts hr-1 | – | 0.67 | 0.8
